Measured values published in ChEMBL document CHEMBL4038284, “Synthesis of novel quinoline-based 4,5-dihydro-1H-pyrazoles as potential anticancer, antifungal, antibacterial and antiprotozoal agents” (Eur J Med Chem, 2017).
≈ marks a conversion by molar mass, not a printed value.

Assays:
U-937 = assay: Cytotoxicity against human U937 cells after 72 hrs by MTT assay; type: cell-based; details: u-937, 72 h
In short: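 Exponentially growing U-937 at 1 × 10^5 cells/mL in RPMI-1640 with 10% FBS were exposed to 200, 50, 12.5 and 3.125 µg/mL for 72 h at 37 °C, 5% CO2. MTT for 3 h, stopped with isopropanol/SDS, formazan read at 570 nm, blank-corrected. LC50 by Probit from % viability against untreated cells. Triplicate, at least two independent experiments.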

Cryptococcus neoformans [1] = assay: Growth inhibition of Cryptococcus neoformans ATCC 32264 at 62.5 ug/ml incubated for 48 hrs under dark condition by broth microdilution method relative to control; type: functional; details: ATCC 32264, 48 h, read-out: GI
In short: (§1)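 CLSI M27-A3 broth microdilution in RPMI-1640, DMSO ≤1%. Inoculum 1-5 × 10^3 CFU/mL. Incubated 48 h at 30 °C, dark. % inhibition = 100 − (OD405 test − sterility control)/(OD405 growth control − sterility control), with growth and sterility control wells. Triplicate.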

Cryptococcus neoformans [2] = assay: Growth inhibition of Cryptococcus neoformans ATCC 32264 at 31.25 ug/ml incubated for 48 hrs under dark condition by broth microdilution method relative to control; type: functional; details: ATCC 32264, 48 h, read-out: GI; in short: as §1
Cryptococcus neoformans [3] = assay: Growth inhibition of Cryptococcus neoformans ATCC 32264 at 125 ug/ml incubated for 48 hrs under dark condition by broth microdilution method relative to control; type: functional; details: ATCC 32264, 48 h, read-out: GI; in short: as §1
Cryptococcus neoformans [4] = assay: Growth inhibition of Cryptococcus neoformans ATCC 32264 at 3.4 ug/ml incubated for 48 hrs under dark condition by broth microdilution method relative to control; type: functional; details: ATCC 32264, 48 h, read-out: GI
Cryptococcus neoformans [5] = assay: Growth inhibition of Cryptococcus neoformans ATCC 32264 at 7.8 ug/ml incubated for 48 hrs under dark condition by broth microdilution method relative to control; type: functional; details: ATCC 32264, 48 h, read-out: GI; in short: as §1
Cryptococcus neoformans [6] = assay: Growth inhibition of Cryptococcus neoformans ATCC 32264 at 15.62 ug/ml incubated for 48 hrs under dark condition by broth microdilution method relative to control; type: functional; details: ATCC 32264, 48 h, read-out: GI; in short: as §1
Cryptococcus neoformans [7] = assay: Growth inhibition of Cryptococcus neoformans ATCC 32264 at 250 ug/ml incubated for 48 hrs under dark condition by broth microdilution method relative to control; type: functional; details: ATCC 32264, 48 h, read-out: GI; in short: as §1
Trypanosoma cruzi = assay: Antitrypanosomal activity against Trypanosoma cruzi Tulahuen intracellular amastigote harboring LacZ infected in human U937 cells after 72 hrs by CPRG/Nonidet reagent based spectrophotometric method; type: functional, cell-based; details: U-937, 72 h
In short: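 U-937 cells at 2.5 × 10^5 cells/mL in RPMI-1640 with 10% serum and 0.1 µg/mL PMA were infected with β-galactosidase-transfected Tulahuen epimastigotes at 5 parasites per cell. Infected cells were exposed to 50, 12.5, 3.125 and 0.78 µg/mL for 72 h. CPRG (100 uM) and 0.1% Nonidet P-40 were added for 3 h, read at 570 nm. EC50 by Probit. Triplicate, at least two experiments; benznidazole as reference.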

Plasmodium falciparum = assay: Antiplasmodial activity against chloroquine-sensitive Plasmodium falciparum 3D7 assessed as reduction in parasitic LDH activity after 48 hrs by Malstat reagent based […] method; type: functional; details: 3D7, 48 h
In short: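 Unsynchronized P. falciparum 3D7 at 0.5% parasitemia and 1% hematocrit in RPMI with 3% Albumax II. Exposed to 100, 25, 6.25 and 1.56 µg/mL for 48 h at 37 °C under 90% N2/5% CO2/5% O2. After three freeze-thaw cycles, LDH measured with Malstat and NBT/PES, 1 h in the dark, read at 650 nm. IC50 by Probit; triplicate, ≥2 experiments.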

Q: Which results are given for `C[C@@H]1[C@H](O)[C@@H](C)/C=C/C=C/C=C/C=C/C=C/C=C/C=C/[C@H](O[C@@H]2O[C@H](C)[C@@H](O)[C@H](N)[C@@H]2O)C[C@@H]2O[C@](O)(C[C@@H](O)C[C@@H](O)[C@H](O)CC[C@@H](O)C[C@@H](O)CC(=O)O[C@H]1C)C[C@H](O)[C@H]2C(=O)O` [AMPHOTERICIN B]?
A: LC50 (U-937): 36 µg/mL (≈ 39 µM); inhibition of growth at 62.5 µg/mL (Cryptococcus neoformans [1]): 100%; inhibition of growth at 31.25 µg/mL (Cryptococcus neoformans [2]): 100%; inhibition of growth at 125 µg/mL (Cryptococcus neoformans [3]): 100%; inhibition of growth at 3.4 µg/mL (Cryptococcus neoformans [4]): 100%; inhibition of growth at 7.8 µg/mL (Cryptococcus neoformans [5]): 100%; inhibition of growth at 15.62 µg/mL (Cryptococcus neoformans [6]): 100%; inhibition of growth at 250 µg/mL (Cryptococcus neoformans [7]): 100%

Q: Which LC50 (U-937) does the source give for `O=C(Cn1ccnc1[N+](=O)[O-])NCc1ccccc1` [BENZNIDAZOLE] here?
A: Its LC50 is 180 µg/mL (≈ 692 µM).

Q: And the EC50 (Trypanosoma cruzi)?
A: Its EC50 is 10.7 µg/mL (≈ 41.1 µM).

Q: Which EC50 (Plasmodium falciparum) does the source give for `CCN(CC)CCCC(C)Nc1ccnc2cc(Cl)ccc12.O=P(O)(O)O.O=P(O)(O)O` (stereo unspecified) [CHLOROQUINE PHOSPHATE] here?
A: Its EC50 is 18.9 µg/mL.
